The test system of data set [1] is Macrophage. The experiment in a line: Inhibition of LPS-stimulated TNFalpha production in mouse peritoneal macrophages. In kind it is functional, cell-based. The gist of the method: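 Murine peritoneal macrophages stimulated with LPS while exposed to test compound; TNFα release measured as functional read-out. Cell assay minimum significant ratio 2.8.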
Data set [2] has as its target Mitogen-activated protein kinase 14 (Mus musculus, UniProt P47811). The data set can be described thus: Inhibition of mouse p38alpha in anisomycin-stimulated RAW 264.7 cells by ELISA. It is filed as cell-based. The gist of the method: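 Cell-based ELISA: RAW 264.7 cells pretreated with compound, then stimulated with anisomycin; p38α activity detected by antibody to phospho-MAPKAPK-2 (Thr334), a residue phosphorylated specifically by p38α. Minimum significant ratio 2.8.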

Data set [3] deals with Mitogen-activated protein kinase 14 (Homo sapiens, UniProt Q16539). The data set can be described thus: Inhibition of human recombinant p38alpha.
Sequence of Mitogen-activated protein kinase 14 (Homo sapiens, UniProt Q16539) (Q16539 whole entry): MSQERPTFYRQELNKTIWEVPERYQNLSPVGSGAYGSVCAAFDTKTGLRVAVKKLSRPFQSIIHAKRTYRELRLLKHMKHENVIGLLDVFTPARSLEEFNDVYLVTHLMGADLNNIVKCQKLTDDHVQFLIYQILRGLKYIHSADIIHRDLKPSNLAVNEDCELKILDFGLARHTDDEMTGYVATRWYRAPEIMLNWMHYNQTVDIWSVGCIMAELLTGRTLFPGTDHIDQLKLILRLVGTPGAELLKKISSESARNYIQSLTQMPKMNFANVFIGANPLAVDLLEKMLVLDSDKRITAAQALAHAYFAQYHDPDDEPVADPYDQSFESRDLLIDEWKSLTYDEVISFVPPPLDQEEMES
Data set [4] relates to Mus musculus. The data set can be described thus: Inhibition of LPS-stimulated TNFalpha production in po dosed BALB/c mouse. In kind it is functional.
Data set [5] has as its system Rattus norvegicus. The experiment in a line: Antiinflammatory activity against collagen-induced arthritis rat model assessed as inhibition of paw swelling administered orally twice daily for 14 days. It is filed as functional. The procedure, abridged: (§1)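 Rat collagen-induced arthritis, 14-day chronic model; activity scored by paw swelling and by histopathology (bone erosion, cartilage destruction); TMED50 derived from dose response.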

Data set [6] deals with Rattus norvegicus. The experiment in a line: Antiinflammatory activity against collagen-induced arthritis rat model assessed as effect on histopathology scores administered orally twice daily for 14 days. It is filed as functional. The gist of the method: as §1
A short description of data set [7]: AUC (0 to infinity) in rat at 10 mg/kg, po. It is filed as ADME, organism-based. On the set-up: time infinity, dose 10 mg/kg, route oral. Particulars: plasma. The gist of the method:
(§2)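 Rats dosed orally at 10 mg/kg; plasma exposure reported as AUC0-inf and terminal half-life.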

A short description of data set [8]: Half life in rat at 10 mg/kg, po. It is filed as ADME, organism-based. Also on record: dose 10 mg/kg, route oral. Particulars: in vivo. The procedure, abridged: as §2

We go through 29 compounds from ChEMBL document CHEMBL1143180, “Imidazolyl benzimidazoles and imidazo[4,5-b]pyridines as potent p38alpha MAP kinase inhibitors with excellent in vivo antiinflammatory properties” (Bioorg Med Chem Lett, 2008).

Each structure is given as a SMILES string.

Sequence of Mitogen-activated protein kinase 14 (Mus musculus, UniProt P47811) (P47811 whole entry): as the sequence (Q16539 whole entry) above, with L48H, T263A counted along it

What is called IC50 is the point on the concentration scale where inhibition reaches its midpoint. Take `CC(C)S(=O)(=O)n1c(N)nc2ccc(-c3[nH]cnc3-c3ccccc3)cc21`: the IC50 in data set [1] worked out at 31.8 nM; in data set [2], 195 nM.

Regarding `CC(C)S(=O)(=O)n1c(N)nc2ccc(-c3nc(-c4c(Cl)cccc4Cl)[nH]c3-c3ccccc3)cc21`, the concentration for half-maximal inhibition (IC50) in data set [1] came to 2.6 nM; in data set [2], 38.9 nM.

For `Cc1nc2ccc(-c3[nH]c(-c4c(F)cccc4F)nc3-c3ccccc3)cc2n1CC(C)C`, the figures for the IC50 in data set [3] and in data set [1] were 11.2 nM and 338 nM, respectively.

For `Cc1nc(-c2ccccc2)c(-c2ccc3nc(N)n(S(=O)(=O)C(C)C)c3c2)[nH]1`, the 50% inhibitory concentration (IC50) in data set [3] was found to be 20.4 nM; in data set [1], 186 nM.

Turning to `CC(C)S(=O)(=O)n1c(N)nc2ccc(-c3[nH]c(-c4c(Cl)cccc4C(F)(F)F)nc3-c3ccccc3)cc21`, the half-inhibitory concentration (IC50) in data set [3] is 8.5 nM; in data set [1] it was 1.9 nM; in data set [2] it was 398 nM.

Regarding `CC(C)(C)Cn1cnc2ccc(-c3[nH]c(C(C)(C)C)nc3-c3ccc(F)cc3F)nc21`, the values for the IC50 in data set [1] and in data set [2] were 24.1 nM and 20.7 nM, respectively.

Take `Cc1nc(-c2ccc(F)cc2F)c(-c2ccc3nc(N)n(S(=O)(=O)C(C)C)c3c2)[nH]1`: the IC50 in data set [3] came to 8.8 nM; in data set [1] it was 46.5 nM; in data set [2], 59.7 nM.

As to `Cc1nc(-c2ccc(F)cc2)c(-c2ccc3nc(N)n(S(=O)(=O)C(C)C)c3c2)[nH]1`, the figures for the concentration for half-maximal inhibition (IC50) in data set [3], in data set [1] and in data set [2] were 7.1 nM, 104 nM and 225 nM, respectively.

As to `CC(C)S(=O)(=O)n1c(N)nc2ccc(-c3nc(-c4ccccc4C(F)(F)F)[nH]c3-c3ccccc3)cc21`, the IC50 in data set [3] came to 26.1 nM; in data set [1], 33.1 nM; in data set [2] it was 284 nM.

Turning to `CC(C)S(=O)(=O)n1c(N)nc2ccc(-c3[nH]c(-c4c(F)cccc4F)nc3-c3ccccc3)nc21`, the half-inhibitory concentration (IC50) in data set [3] was 3.5 nM; in data set [1] it was 3.7 nM; in data set [2], 298 nM.

Regarding `CC(C)S(=O)(=O)n1c(N)nc2ccc(-c3[nH]c(-c4c(F)cccc4Cl)nc3-c3ccccc3)cc21`, the IC50 is 14.5 nM in data set [3], 11.2 nM in data set [1] and 74.5 nM in data set [2].

Regarding `Fc1cccc(F)c1-c1nc(-c2ccccc2)c(-c2ccc3nc[nH]c3c2)[nH]1`, the values for the half-inhibitory concentration (IC50) in data set [3], in data set [1] and in data set [2] were 88.4 nM, 419 nM and 766 nM, respectively.

Take `CC(C)S(=O)(=O)n1c(N(C)Cc2ccccc2)nc2ccc(-c3[nH]c(-c4c(F)cccc4F)nc3-c3ccccc3)cc21`: the IC50 was determined as 2490 nM in data set [3] and 234 nM in data set [1].

Turning to `Nc1nc2ccc(-c3[nH]c(-c4c(F)cccc4F)nc3-c3ccccc3)cc2[nH]1`, the values for the IC50 in data set [3] and in data set [1] were 131 nM and 1330 nM, respectively.

Turning to `CC(C)Cn1cnc2ccc(-c3[nH]c(-c4c(F)cccc4F)nc3-c3ccccc3)nc21`, the concentration for half-maximal inhibition (IC50) in data set [3] turned out to be 4.5 nM; in data set [1], 26.7 nM; in data set [2], 69.7 nM.

Usually AUC(0-inf) stands for the area under the concentration-time curve extrapolated to infinity. High values mean high exposure, low ones low exposure. By half-life is commonly meant how long it takes for the measured level to halve. Lower therefore signals fast loss. As to `CC(C)S(=O)(=O)n1c(N)nc2ccc(-c3[nH]c(-c4c(F)cccc4F)nc3-c3ccccc3)cc21`, the results for the 50% inhibitory concentration (IC50) in data set [1] and in data set [2] were 10.3 nM and 45.7 nM, respectively. In addition, the results for the TMED50 in data set [4], in data set [5] and in data set [6] were 5.2 mg/kg, over 30 mg/kg and over 30 mg/kg, respectively. This compound also showed an AUC(0-inf) in data set [7] of 5.5 µM·h. The compound further had a half-life in data set [8] of 5 h.

Consider `CC(C)(C)Cn1c(N)nc2ccc(-c3[nH]c(-c4c(F)cccc4F)nc3-c3ccccc3)cc21`, for which the IC50 in data set [3] worked out at 6 nM; in data set [1], 3.5 nM; in data set [2], 126 nM.

`CC(C)S(=O)(=O)n1c(N)nc2ccc(-c3nc(-c4c(Cl)cccc4Cl)[nH]c3-c3ccc(F)cc3)cc21`: the concentration for half-maximal inhibition (IC50) was found to be 6.7 nM in data set [3], 5.3 nM in data set [1] and 27.5 nM in data set [2].

Turning to `CCNc1nc2ccc(-c3[nH]c(-c4c(F)cccc4F)nc3-c3ccccc3)cc2n1S(=O)(=O)C(C)C`, the results for the IC50 in data set [3] and in data set [1] were 156 nM and 527 nM, respectively.

`CC(C)(C)Cn1c(N)nc2ccc(-c3[nH]c(-c4c(F)cccc4F)nc3-c3ccccc3)nc21`: the half-maximal inhibitory concentration (IC50) was 6.4 nM in data set [3] and under 9 nM in data set [1].

For `CC(C)S(=O)(=O)n1c(N)nc2ccc(-c3[nH]c(-c4ccc(Cl)cc4)nc3-c3ccccc3)cc21`, the half-maximal inhibitory concentration (IC50) in data set [3] was determined as 34.7 nM; in data set [1], 71 nM; in data set [2], 376 nM.

In the case of `CCNc1nc2ccc(-c3[nH]c(-c4c(F)cccc4F)nc3-c3ccccc3)cc2[nH]1`, the half-inhibitory concentration (IC50) in data set [3] stood at 56.4 nM; in data set [1], 493 nM.

For the compound `CC(C)S(=O)(=O)n1c(N)nc2ccc(-c3[nH]c(C(C)(C)C)nc3-c3ccc(F)cc3F)cc21`, the IC50 in data set [1] was 6.2 nM; in data set [2] it was 26.2 nM. The values for the TMED50 in data set [4], in data set [5] and in data set [6] were 2.2 mg/kg, 1.5 mg/kg and 8.1 mg/kg, respectively. This compound displayed an AUC(0-inf) in data set [7] of 14.6 µM·h. The half-life in data set [8] is 8 h.

`Nc1nc2ccc(-c3[nH]c(-c4c(F)cccc4F)nc3-c3ccccc3)cc2n1-c1ccccc1`: in data set [3], the IC50 came to 158 nM.

As for `CC(C)Cn1cnc2ccc(-c3[nH]c(-c4c(F)cccc4F)nc3-c3ccccc3)cc21`, the IC50 in data set [3] was found to be 16.2 nM; in data set [1], 51.9 nM.

Take `CC(C)Cn1cnc2ccc(-c3[nH]c(-c4c(Cl)cccc4Cl)nc3-c3ccccc3)nc21.CS(=O)(=O)O`: the IC50 in data set [3] was found to be 3.7 nM; in data set [1], 1.7 nM; in data set [2] it was 64.7 nM. For the same compound, the TMED50 in data set [4] is under 2.5 mg/kg; in data set [5], 15 mg/kg; in data set [6] it was over 30 mg/kg. Besides, the AUC(0-inf) in data set [7] stood at 29.9 µM·h. The compound further had a half-life in data set [8] of 4 h.

For `CC(C)S(=O)(=O)n1c(N)nc2ccc(-c3[nH]c(-c4ccncc4)nc3-c3ccccc3)cc21`, the IC50 in data set [3] was determined as 6.1 nM; in data set [1], 14.1 nM; in data set [2] it was 62.3 nM.

Take `CC(C)Cn1c(N)nc2ccc(-c3[nH]c(-c4c(F)cccc4F)nc3-c3ccccc3)nc21`: the concentration for half-maximal inhibition (IC50) in data set [3] was 2.5 nM; in data set [1] it was 1.3 nM; in data set [2], 35 nM.

With `CC(C)Cn1c(N)nc2ccc(-c3[nH]c(-c4c(F)cccc4F)nc3-c3ccccc3)cc21`, the half-inhibitory concentration (IC50) was found to be 9.9 nM in data set [3], 47.5 nM in data set [1] and 78.3 nM in data set [2].
